Screening data from PubChem BioAssay.
M5 PAM = positive allosteric modulators of human muscarinic M5 receptor; activation, % at 3 µM; 360,000 tested, 0.3% active; CHO-K1 hM5, Fluo-8 calcium, ACh EC20 PAM; 0% = ACh EC20, 100% = ACh EC100; P08912;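 active = activation above the run cutoff, the mean activation of all test compounds plus 3 SD, cut at about 18% in these data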
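Assay system: CHO-K1 hM5 cells. Also added: acetylcholine at EC20 concentration, added after compound. Dosing: 3 µM, single dose. Times: compound preincubation 140 s before EC20 acetylcholine addition. Signal: Fluo-8 calcium fluorescence. Measure: % activation relative to EC20 and EC100 ACh responses. Repeats: singlicate, one well per test compound.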
CHRM5 agonist = agonists of human muscarinic M5 receptor (CHRM5) | activation, % at 3 µM | 360,000 tested, 0.19% active | CHO-K1 hM5 cells, Fluo-8 calcium fluorescence; 0% DMSO wells, 100% maximal acetylcholine response | P08912 | AID 624037;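 active = activation above the run's mean over test compounds plus 3 SD, cut at about 23% in these data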;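 note: signal is peak over basal fluorescence ratio across the kinetic read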
CHRM5 antagonist = antagonists of human muscarinic M5 receptor (CHRM5); P08912; CHO-hM5 cells, Fluo-8 calcium fluorescence, ACh EC80; inhibition, % at 3 µM; 360,000 tested, 0.59% active; AID 624040;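 active = inhibition above a per-plate cutoff, the mean of that plate's test compounds plus 3 SD, cut at about 27% in these data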;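 note: 0% = acetylcholine EC80 with DMSO and 100% = DMSO without agonist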
M4 PAM = potentiates acetylcholine response at human M4 receptor; P08173; 360,000 tested, 0.4% active; CHO-K1 hM4/Gqi5, Fluo-8 calcium fluorescence, ACh EC20; 0% = ACh EC20, 100% = maximal ACh; AID 624126; activation, % at 3 µM;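 active = activation above its plate's cutoff, the mean activation of sample wells plus 3 SD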
Target sequence (P08173 whole entry, looked up): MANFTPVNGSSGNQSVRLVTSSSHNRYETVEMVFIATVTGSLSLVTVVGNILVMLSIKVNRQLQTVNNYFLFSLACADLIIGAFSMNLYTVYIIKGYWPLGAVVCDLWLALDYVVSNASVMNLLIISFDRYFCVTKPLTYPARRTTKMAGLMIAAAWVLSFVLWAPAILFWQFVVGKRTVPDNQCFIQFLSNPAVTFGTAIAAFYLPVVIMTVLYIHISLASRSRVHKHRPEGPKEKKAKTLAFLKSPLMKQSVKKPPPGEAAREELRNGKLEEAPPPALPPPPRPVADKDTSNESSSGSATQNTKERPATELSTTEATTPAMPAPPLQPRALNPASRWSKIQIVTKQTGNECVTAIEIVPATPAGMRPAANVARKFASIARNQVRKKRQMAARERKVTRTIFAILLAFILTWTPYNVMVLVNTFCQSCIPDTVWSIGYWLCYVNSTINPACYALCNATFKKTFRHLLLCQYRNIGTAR
CHRM4 antagonist = blocks acetylcholine activation of human M4 receptor; CHO-hM4 cells, ACh EC80, Fluo-8 calcium fluorescence; inhibition, % at 3 µM; AID 624125; 360,000 tested, 0.73% active; P08173;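 active = inhibition above its plate's cutoff, the mean inhibition of sample wells plus 3 SD, cut at about 27% in these data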;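 note: 0% = acetylcholine EC80 with DMSO and 100% = DMSO without agonist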
M4 ag = CHRM4 agonism in calcium assay | P08173 | CHO-K1 hM4/Gqi5, Fluo-8 calcium fluorescence; vehicle 0%, full acetylcholine response 100% | activation, % at 3 µM | 360,000 tested, 0.14% active | AID 624127;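 active = activation above the run mean over all test wells plus 3 SD, cut at about 32% in these data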;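 note: peak over basal fluorescence ratio per well then scaled between controls; 0% = DMSO wells and 100% = acetylcholine at EC100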
The depositor's hits bear a star. Compounds with a hit are over-represented: about 1.8% of the library has one in this group of screens.

SMILES	M5 PAM	CHRM5 agonist	CHRM5 antagonist	M4 PAM	CHRM4 antagonist	M4 ag
CN(C)c1cccc(C(=O)OCC(=O)NC2CCCC2)c1	0	-2	-4	-2	-4	0
Cc1c(C(=O)NCCCn2ccnc2)oc2ccccc12	18*	-3	-5	2	-2	1
COc1ccc(CC(=O)NC(=S)Nc2cccc(C)c2)cc1	5	30*	6	-20	5	29
O=C(Nc1ccc(N2CCOCC2)c(S(=O)(=O)Nc2ccccc2Cl)c1)c1ccccc1	-24	-5	13	-9	12	12
O=c1c2ccccc2sc2ccc(NCCCN3CCOCC3)cc12	-10	18	18	0	-15	33*
Clc1ccc2ccc3cccnc3c2n1	-7	-2	1	-3	4	0
Cc1ccccc1CN1CCN(C(=O)[C@H]2O[C@@H](n3cnc4c(N)ncnc43)[C@H](O)[C@@H]2O)CC1	8	-1	-1	7	1	1
Cc1cc(N)n(-c2ccc([N+](=O)[O-])cc2)n1	20*	5	-18	10	-15	3
CCCCNc1c(-c2ccc(OC)c(SC(C)CC)c2)nc2ccc(Cl)cn12 (configuration not stated)	-8	-5	9	-4	5	5
Cc1ccc(NC(=S)NCCc2ccccc2)c(C)c1	3	-7	-2	-4	8	-1
COc1cccc(CN(C(=O)c2cnccn2)C(C(=O)NC2CCCCC2)c2cc(OC)c(OC)c(OC)c2)c1 (configuration not stated)	1	-1	-6	3	-5	1
CCOc1ccc(NS(=O)(=O)c2ccc(C(=O)N3CC(C)OC(C)C3)cc2)cc1 (configuration not stated)	-17	57*	5	-6	3	66*
O=C(CCCCN1CCCCC1)c1ccccc1	-5	-5	10	-21	4	10
CCOc1ccc(/C=N/OCC(=O)Nc2ccc3c(c2)OCO3)cc1	0	1	3	0	-8	5
COc1cc(OC)cc(C(=O)Nc2ccc3c(c2)n(C)c(=O)n3C)c1	0	2	-8	3	-5	2
CCCNC(=O)CC(NS(=O)(=O)c1ccc(OC)cc1)c1ccco1 (configuration not stated)	3	3	-2	4	-4	2
CCOC(=O)c1ccccc1-n1c(C)cc(C2N=C(N)Nc3nc4ccccc4n32)c1C (configuration not stated)	-22	-7	9	-16	60*	1
OC(C#Cc1ccccc1)(c1ccccc1)c1ccccc1	-2	-1	12	-6	8	-1
Cc1cccc(N2CCN(C(=O)CCC(=O)N3CC(C)Oc4ccc(C)cc43)CC2C)c1 (configuration not stated)	-8	2	3	-19	101*	12
COc1ccc(S(=O)(=O)N2CCC(C(=O)NCC(=O)Nc3c(C)cccc3C)CC2)cc1OC	4	0	-8	25*	-10	0
COc1ccc(CN2CCN(C(=O)CC(C)C)CC2)c2ccccc12	42*	-4	-6	3	-6	1
COc1cc(=O)[nH]c(SC(C)C(=O)Nc2cccc3ccccc23)n1 (configuration not stated)	5	-2	6	8	-3	2
COc1ccccc1N/C=C/c1onc(C)c1[N+](=O)[O-]	-13	15	23	-1	40*	2
O=C(CCCN1CCC(c2ccccc2)C1)c1ccc2c(c1)OCCO2 (configuration not stated)	-9	-5	11	-15	27*	4
O=C(Nc1c[nH]c(=O)[nH]c1=O)c1cccc([N+](=O)[O-])c1	22*	4	-16	-7	-7	1
SMILES	M5 PAM	CHRM5 agonist	CHRM5 antagonist	M4 PAM	CHRM4 antagonist	M4 ag
CC1CCCC(NC(=S)Nc2ccc(SC(F)F)cc2)C1C (configuration not stated)	-16	3	31*	-14	13	10
Cc1nccn1-c1c2c(c(C#N)c3nc4ccccc4n13)CCCC2	4	-1	4	6	-4	1
O=[N+]([O-])c1ccccc1C=NNc1ccccc1	1	-4	14	-2	6	-1
CC1CCCC(C)N1C(=O)COC(=O)COc1ccc(C#N)cc1 (configuration not stated)	-2	4	11	13	14	3
O=C(Nc1ccccc1)Nc1ccc(Cl)c([N+](=O)[O-])c1	-15	11	28*	-10	14	12
Cn1nc(C(F)(F)F)c(/C=N/OC(=O)c2ccccc2)c1SCc1ccccc1Cl	-11	-5	4	-24	30*	-1
CC1(C)OC(=O)C2=C(C[C@@H](C3CCCCC3)O[C@H]2c2ccc(Cl)cc2)O1	2	2	9	-1	3	-1
COc1ccc(C(=O)n2cnc3ccccc32)cc1	3	1	-2	14*	-21	0
CCOC(=O)c1c(-c2ccc(C)o2)csc1NC(=O)CSc1nnnn1-c1ccccc1	-5	0	7	-8	30*	9
CC1(c2ccc(OC(F)F)cc2)NC(=O)N(CC(=O)Nc2cccc(F)c2)C1=O (configuration not stated)	1	45*	25	-23	26*	98*
CNS(=O)(=O)c1cccc(C(=O)NCC(C)(C)N2CCCCC2)c1	2	-3	4	4	-9	1
CS(=O)(=O)Nc1ccccc1C(=O)NCc1ccccc1Cl	9	-4	6	4	-2	2
CC(C)c1ccc(CN2CCC(Oc3ccc(C(=O)N4CCCC4)cc3)CC2)cc1	-11	-7	30*	-14	31*	5
CC(=O)Nc1ccccc1OCCCN1CCC(C(O)(c2ccccc2)c2ccccc2)CC1	-21	-5	-2	-11	7	3
COc1ccc(OCc2nnc(SCC(=O)Nc3ccccc3C#N)o2)cc1	6	0	3	-2	4	1
COc1ccc(Cl)cc1NC(=O)NNC(=O)C(=O)Nc1ccc(F)cc1	-1	2	8	-4	-1	1
O=C(Nc1ccccc1)Nc1ccc2nnsc2c1	-35	6	44*	-56	30*	27
CCc1ccc(C(=O)Nc2ccc3c(c2)n(C)c(=O)n3C)cc1	24*	2	-18	-4	-6	1
COc1cc(-c2coc3c(C(=O)NCc4ccc(OC)c(OC)c4)cccc23)ccc1O	-16	10	15	-9	5	23
CCCC(=O)Nc1cc(Cl)ccc1C	6	0	-4	3	-9	0
c1ccc(CN2CCN(C(c3ccccc3)c3ccccc3)CC2)cc1	-26	-17	9	-15	12	-2
